Active and inactive are the calls of the source. The calls are words filed in the database; no cut-off is given here. Bounds are passed on as bounds.

The test system of one assay is Jurkat. Briefly: Cytotoxicity against human Jurkat cells assessed as cell viability after 24 hrs by MTT assay. The format is functional, cell-based. The essentials:
(§1)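 Cells exposed to compounds at 3.125 to 50 µM for 24 h; proliferation read by MTT assay; IC50 (µM) reported. Panel: leukemia lines HL-60, U937, THP-1, Jurkat; stomach KATO III; colon HCT-15; hepatoma HepG2; normal skin fibroblasts NB1RGB and HF-19.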

The subject of another assay is THP-1. Briefly: Cytotoxicity against human THP1 cells assessed as cell viability after 24 hrs by MTT assay. The format is functional, cell-based. As to conditions: THP-1, 24 h. The essentials: as §1
For another assay, the system named is HCT-15. The assay is described as follows: Cytotoxicity against human HCT15 cells assessed as cell viability after 24 hrs by MTT assay. As to conditions: HCT-15, 24 h. The format is functional, cell-based. In outline:
as §1
On the technique in general: Formazan colour is commonly taken as a measure of viable cells.

The nature of assay [1]: Cytotoxicity against human HF19 cells assessed as cell viability after 24 hrs by MTT assay. The format is cell-based. As to conditions: HF19, 24 h. The essentials: as §1
A short description of assay [2]: Cytotoxicity against human NB1RGB cells assessed as cell viability after 24 hrs by MTT assay. The format is cell-based. In outline:
as §1

In another assay the test system is HepG2. The assay is described as follows: Cytotoxicity against human HepG2 cells assessed as cell viability after 24 hrs by MTT assay. The class given is functional, cell-based. As to conditions: HepG2, 24 h. The essentials:
as §1

Assay [3] deals with HL-60. Briefly: Cytotoxicity against human HL60 cells assessed as cell viability after 24 hrs by MTT assay. The class given is functional, cell-based. As to conditions: HL-60, 24 h. In outline: as §1
Assay [4] can be described thus: Cytotoxicity against human KATO III cells assessed as cell viability after 24 hrs by MTT assay. The format is functional, cell-based. The essentials: as §1
For a further assay, the system named is U-937. The assay is described as follows: Cytotoxicity against human U937 cells assessed as cell viability after 24 hrs by MTT assay. As to conditions: U-937, 24 h. The format is functional, cell-based. In outline: as §1
The test system of assay [5] is HL-60. Briefly: Induction of apoptosis in human HL60 cells assessed as DNA fragmentation at 12.5 uM after 24 hrs by agarose gel electrophoresis. The class given is functional, cell-based. In outline:
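HL-60 cells treated with 12.5 µM compound for 24 h; DNA extracted and laddering resolved by agarose gel electrophoresis against a 100 bp marker; representative of three independent experiments.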

The test system of assay [6] is HL-60. Briefly: Induction of apoptosis in human HL60 cells assessed as chromatin condensation at 12.5 uM after 24 hrs by Hoechst 33258 staining-based fluorescent microscopy. The format is functional, cell-based. The essentials:
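Nuclear morphology: HL-60 cells treated 24 h with 12.5 µM compound, stained with Hoechst 33258, and viewed by fluorescence microscopy at ×400; representative of three independent experiments.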

In assay [7] the test system is HL-60. Briefly: Induction of apoptosis in human HL60 cells assessed as PARP cleavage at 12.5 uM by Western blot analysis. The class given is functional, cell-based. As to conditions: TDE = time-dependent effect. The essentials:
(§2)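 HL-60 cells given 12.5 µM compound for 6–24 h, then lysed; caspase-3 and PARP (cleavage) probed by Western blot with β-actin as loading control; representative of three independent experiments.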
Background: A western blot detects proteins with antibodies after separation by electrophoresis.

Assay [8] concerns HL-60. Briefly: Induction of apoptosis in human HL60 cells assessed as DNA fragmentation at 12.5 uM after 24 hrs by agarose gel electrophoresis in presence of caspase inhibitior Z-VAD-FMK and Z-DEVD-FMK. The class given is functional, cell-based. In outline:
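HL-60 cells pretreated 1 h with 50 µM caspase inhibitor (z-VAD-FMK, broad; z-DEVD-FMK, caspase-3), then given 12.5 µM compound for 24 h; DNA fragmentation by agarose gel electrophoresis; representative of three independent experiments.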

The test system of assay [9] is HL-60. Briefly: Induction of apoptosis in human HL60 cells assessed as DNA fragmentation at 12.5 uM by agarose gel electrophoresis. The format is functional, cell-based. As to conditions: TDE = time-dependent effect. The essentials: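 Time course: HL-60 cells exposed to 12.5 µM compound for 6–24 h; DNA fragmentation assessed by agarose gel electrophoresis; representative of three independent experiments.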

Assay [10] relates to HL-60. The assay is described as follows: Induction of apoptosis in human HL60 cells assessed as activation of caspase 3 at 12.5 uM by Western blot analysis. The class given is functional, cell-based. As to conditions: TDE = time-dependent effect. In outline:
as §2

Usually IC50 stands for the concentration needed to halve the response being measured. `CCCC(=O)c1c2c(c3oc(=O)cc(CCC)c3c1O)C=CC(C)(C)O2`: the IC50 (with Jurkat; in the assay with THP-1; in the assay on HCT-15; in [1]; in assay [2]; in the assay with HepG2) was more than 50 µM each time. Further, the IC50 with HL-60 [3] is 37.2 µM; in assay [4], more than 50 µM; with U-937 it was 47.6 µM. Besides, in the assay with HL-60 [5], the outcome was inactive.

On to `CCC(C)C(=O)c1c(O)c2c(c3c([C@@H](O)CC)cc(=O)oc13)OC(C(C)(C)O)C2` (some centres not stated), for which the IC50 in the assay with Jurkat is more than 50 µM; with THP-1 it was 40.6 µM; in the assay with HCT-15 it was more than 50 µM; in [1] it was more than 50 µM; in assay [2], more than 50 µM; in the assay with HepG2 it was more than 50 µM. Also, the IC50 in the assay on HL-60 [3] was 29.2 µM; in assay [4], more than 50 µM; with U-937, 33.4 µM. The outcome in the assay with HL-60 [5] was inactive.

Take `CCC(C)C(=O)c1c(O)c(CC=C(C)C)c(O)c2c([C@@H](O)CC)cc(=O)oc12` (some centres not stated): the IC50 in the assay on Jurkat is 29.9 µM; in the assay on THP-1, 9.23 µM; with HCT-15, more than 50 µM; in [1], more than 50 µM; in [2] it was more than 50 µM; in the assay on HepG2 it was more than 50 µM. Moreover, the figures for the 50% inhibitory concentration (IC50) (with HL-60 [3]; in assay [4]; in the assay on U-937) were 13.7 µM, 24.1 µM and 18.8 µM, respectively. Moreover, the outcome in the assay with HL-60 [6] and in the assay on HL-60 [5] was Active.

For `O=c1cc(-c2ccc(O)c(-c3c(O)cc(O)c4c(=O)cc(-c5ccc(O)cc5)oc34)c2)oc2cc(O)cc(O)c12` [AMENTOFLAVONE], the IC50 (with Jurkat; in the assay with THP-1; with HCT-15; in assay [1]; in [2]; with HepG2) was more than 50 µM in each case. Also, the IC50 (in the assay on HL-60 [3]; in assay [4]; in the assay on U-937) was more than 50 µM in each case. The result in the assay on HL-60 [5] was inactive.

In the case of `O=c1cc(-c2ccc(O)cc2)oc2cc(O)c([C@@H]3O[C@H](CO)[C@@H](O)[C@H](O)[C@H]3O)c(O)c12` [ISOVITEXIN], the IC50 (with Jurkat; in the assay on THP-1; with HCT-15; in assay [1]; in assay [2]; in the assay with HepG2) was more than 50 µM each time. For the same compound, the IC50 (in the assay on HL-60 [3]; in [4]; with U-937) was more than 50 µM throughout. In addition, in the assay with HL-60 [5], the result was inactive.

Take `CCCC(=O)c1c(O)c(C/C=C(\C)CCC=C(C)C)c(O)c2c([C@@H](O)CC)cc(=O)oc12` [KAYEASSAMIN A]: the IC50 in the assay with Jurkat is 19.8 µM; in the assay on THP-1, 16.7 µM; in the assay with HCT-15, more than 50 µM; in [1] it was more than 50 µM; in assay [2], more than 50 µM; in the assay on HepG2, more than 50 µM. The IC50 is 11.9 µM with HL-60 [3], 12 µM in assay [4] and 19.9 µM with U-937. Besides, the Activity result in the assay with HL-60 [7], in the assay on HL-60 [9] and in the assay with HL-60 [10] was “tde” in each case. Moreover, the outcome in the assay on HL-60 [6] and with HL-60 [5] was Active. Also, in the assay on HL-60 [8], the result was inactive.

On to `CCC(C)C(=O)c1c(O)c(C/C=C(\C)CCC=C(C)C)c(O)c2c([C@@H](O)CC)cc(=O)oc12` (some centres not stated) [SURANGIN C], for which the IC50 with Jurkat is 23.1 µM; in the assay with THP-1, 21.5 µM; in the assay with HCT-15, more than 50 µM; in [1] it was more than 50 µM; in assay [2], more than 50 µM; in the assay on HepG2, more than 50 µM. Further, the IC50 in the assay with HL-60 [3] was determined as 13.3 µM; in assay [4], 10.6 µM; in the assay on U-937 it was 27.6 µM. In addition, the outcome in the assay with HL-60 [6] and in the assay with HL-60 [5] was Active.

For the origin of these results see ChEMBL document CHEMBL2311482, “Antiproliferative and apoptotic effects of compounds from the flower of Mammea siamensis (Miq.) T. Anders. on human cancer cell lines” (Bioorg Med Chem Lett, 2013).
